Assay results from ChEMBL document CHEMBL4706770, “SD-91 as A Potent and Selective STAT3 Degrader Capable of Achieving Complete and Long-Lasting Tumor Regression” (ACS Med Chem Lett, 2021).
pKi: −log10 of the molar value. Active and inactive are the calls of the source. The rule behind the calls is not given here.

Tests used:
[1] = target: Signal transducer and activator of transcription 3 (Homo sapiens, UniProt P40763); test: Binding affinity to recombinant STAT3 (unknown origin) assessed as inhibition constant incubated for 1 hr by fluorescence polarization assay
In short: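 Competitive fluorescence-polarization binding assay with recombinant human STAT3 protein. Ki derived from competitive binding curves.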

[2] = target: T1, Signal transducer and activator of transcription 1-alpha/beta (Homo sapiens) (UniProt P42224); test: Induction of STAT1 degradation in human MOLM16 cells at 0.25 to 100 uM incubated for 4 hrs by Western blot analysis; type: cell-based; conditions: dose 0.25-100 µM
T1 sequence (whole entry): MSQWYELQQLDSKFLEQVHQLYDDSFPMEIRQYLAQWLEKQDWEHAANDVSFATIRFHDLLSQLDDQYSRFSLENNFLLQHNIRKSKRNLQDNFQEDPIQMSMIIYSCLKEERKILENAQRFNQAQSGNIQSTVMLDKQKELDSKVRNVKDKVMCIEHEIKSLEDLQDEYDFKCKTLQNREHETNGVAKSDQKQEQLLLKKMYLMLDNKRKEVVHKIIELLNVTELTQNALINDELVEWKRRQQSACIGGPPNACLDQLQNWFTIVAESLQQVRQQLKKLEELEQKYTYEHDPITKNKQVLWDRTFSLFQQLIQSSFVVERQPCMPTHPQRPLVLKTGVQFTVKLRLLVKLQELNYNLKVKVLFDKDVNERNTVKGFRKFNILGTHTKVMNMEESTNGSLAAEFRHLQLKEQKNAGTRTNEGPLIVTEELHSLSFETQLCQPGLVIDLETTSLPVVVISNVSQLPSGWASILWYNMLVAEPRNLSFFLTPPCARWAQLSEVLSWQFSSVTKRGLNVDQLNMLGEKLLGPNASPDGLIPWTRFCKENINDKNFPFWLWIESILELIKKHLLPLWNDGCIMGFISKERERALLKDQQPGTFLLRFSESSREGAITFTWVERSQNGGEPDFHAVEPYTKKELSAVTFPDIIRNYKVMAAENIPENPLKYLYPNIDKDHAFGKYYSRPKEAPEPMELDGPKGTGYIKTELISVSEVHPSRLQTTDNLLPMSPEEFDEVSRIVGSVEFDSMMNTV
In short: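 MOLM-16 cells treated for 4 h over 25 nM to 100 μM. STAT proteins assessed by Western blot with GAPDH as loading control.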

[3] = target: T2, Signal transducer and activator of transcription 5A (Homo sapiens) (UniProt P42229); test: Induction of STAT5 degradation in human SU-DHL-1 cells at 0.25 to 100 uM incubated for 14 hrs by Western blot analysis; type: cell-based; conditions: dose 0.25-100 µM
T2 sequence (whole entry): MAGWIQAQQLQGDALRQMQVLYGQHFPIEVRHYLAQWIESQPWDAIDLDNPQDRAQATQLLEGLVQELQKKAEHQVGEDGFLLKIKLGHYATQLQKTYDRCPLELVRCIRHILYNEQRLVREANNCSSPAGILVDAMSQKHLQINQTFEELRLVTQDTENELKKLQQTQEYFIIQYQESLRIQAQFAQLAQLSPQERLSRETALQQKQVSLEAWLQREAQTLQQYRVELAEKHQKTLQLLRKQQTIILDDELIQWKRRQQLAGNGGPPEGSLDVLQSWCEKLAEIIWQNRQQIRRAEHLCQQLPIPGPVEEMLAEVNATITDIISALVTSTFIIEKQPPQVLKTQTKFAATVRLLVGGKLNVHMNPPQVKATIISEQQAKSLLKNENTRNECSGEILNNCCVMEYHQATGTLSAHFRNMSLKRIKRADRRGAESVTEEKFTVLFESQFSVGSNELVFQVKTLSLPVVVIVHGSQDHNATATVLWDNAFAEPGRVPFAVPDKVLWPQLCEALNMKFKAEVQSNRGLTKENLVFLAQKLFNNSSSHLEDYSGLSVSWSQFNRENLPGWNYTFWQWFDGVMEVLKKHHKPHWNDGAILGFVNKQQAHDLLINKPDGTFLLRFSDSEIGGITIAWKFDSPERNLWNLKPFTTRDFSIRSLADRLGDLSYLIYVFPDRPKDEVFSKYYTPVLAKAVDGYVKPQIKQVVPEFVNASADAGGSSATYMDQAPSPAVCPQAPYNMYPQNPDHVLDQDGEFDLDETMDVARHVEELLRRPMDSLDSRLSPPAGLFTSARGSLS

[4] = target: T3, Signal transducer and activator of transcription 6 (Homo sapiens) (UniProt P42226); test: Induction of STAT6 degradation in human MOLM16 cells at 0.25 to 100 uM incubated for 4 hrs by Western blot analysis; type: cell-based; conditions: dose 0.25-100 µM
T3 sequence (whole entry): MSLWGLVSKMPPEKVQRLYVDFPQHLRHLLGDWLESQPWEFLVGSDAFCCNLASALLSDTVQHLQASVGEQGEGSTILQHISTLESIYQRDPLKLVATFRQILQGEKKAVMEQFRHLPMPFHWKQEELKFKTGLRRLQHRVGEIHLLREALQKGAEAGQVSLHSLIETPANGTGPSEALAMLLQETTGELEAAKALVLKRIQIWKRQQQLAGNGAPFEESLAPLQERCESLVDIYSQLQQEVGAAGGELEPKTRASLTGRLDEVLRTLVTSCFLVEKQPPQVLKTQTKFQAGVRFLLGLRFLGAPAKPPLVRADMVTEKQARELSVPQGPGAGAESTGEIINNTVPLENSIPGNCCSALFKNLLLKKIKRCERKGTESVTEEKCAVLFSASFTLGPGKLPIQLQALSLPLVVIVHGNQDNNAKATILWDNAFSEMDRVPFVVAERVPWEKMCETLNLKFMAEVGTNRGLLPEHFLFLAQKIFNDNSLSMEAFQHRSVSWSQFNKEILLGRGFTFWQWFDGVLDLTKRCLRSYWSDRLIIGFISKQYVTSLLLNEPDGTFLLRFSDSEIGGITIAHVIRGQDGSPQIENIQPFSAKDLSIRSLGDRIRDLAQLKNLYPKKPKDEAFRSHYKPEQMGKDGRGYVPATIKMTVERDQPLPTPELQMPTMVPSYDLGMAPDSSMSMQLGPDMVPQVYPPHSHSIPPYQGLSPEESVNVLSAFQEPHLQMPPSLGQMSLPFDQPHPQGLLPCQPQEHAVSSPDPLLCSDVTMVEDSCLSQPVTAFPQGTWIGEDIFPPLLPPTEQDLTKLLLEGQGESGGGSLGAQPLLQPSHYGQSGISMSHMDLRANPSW
In short: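 Cells treated 4 h with compounds across 25 nM to 100 μM; STAT proteins detected by Western blot with GAPDH as loading control; STAT3 DC50 estimated by densitometry of STAT3 relative to GAPDH. Applies to MOLM-16 for all STATs, and to SU-DHL-1 and SUP-M2 for STAT3.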

[5] = Drug metabolism in complete cell culture medium assessed as 5-amino-4-(4-(8-((5S,8S,10aR)-8-((S)-5-amino-1-(benzhydrylamino)-1,5-dioxopentan-2-ylcarbamoyl)-6-oxo-5-(5-(phosphonocarbonyl)-1H-indole-2-carboxamido)octahydropyrrolo[1,2-a][1,5]diazocin-3(4H)-yl)-8-oxooct-1-ynyl)-1-oxoisoindolin-2-yl)-5-oxopentanoic acid after 96 hrs by LC/MS/MS analysis
In short: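 Parent compound incubated in the cell culture medium used for the cellular assays, with or without cells, at 37 °C. Percentages of the hydrolysis product and the glutarimide ring-opened product measured at time points up to 96 h.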

Sequence of Signal transducer and activator of transcription 3 (P40763 whole entry): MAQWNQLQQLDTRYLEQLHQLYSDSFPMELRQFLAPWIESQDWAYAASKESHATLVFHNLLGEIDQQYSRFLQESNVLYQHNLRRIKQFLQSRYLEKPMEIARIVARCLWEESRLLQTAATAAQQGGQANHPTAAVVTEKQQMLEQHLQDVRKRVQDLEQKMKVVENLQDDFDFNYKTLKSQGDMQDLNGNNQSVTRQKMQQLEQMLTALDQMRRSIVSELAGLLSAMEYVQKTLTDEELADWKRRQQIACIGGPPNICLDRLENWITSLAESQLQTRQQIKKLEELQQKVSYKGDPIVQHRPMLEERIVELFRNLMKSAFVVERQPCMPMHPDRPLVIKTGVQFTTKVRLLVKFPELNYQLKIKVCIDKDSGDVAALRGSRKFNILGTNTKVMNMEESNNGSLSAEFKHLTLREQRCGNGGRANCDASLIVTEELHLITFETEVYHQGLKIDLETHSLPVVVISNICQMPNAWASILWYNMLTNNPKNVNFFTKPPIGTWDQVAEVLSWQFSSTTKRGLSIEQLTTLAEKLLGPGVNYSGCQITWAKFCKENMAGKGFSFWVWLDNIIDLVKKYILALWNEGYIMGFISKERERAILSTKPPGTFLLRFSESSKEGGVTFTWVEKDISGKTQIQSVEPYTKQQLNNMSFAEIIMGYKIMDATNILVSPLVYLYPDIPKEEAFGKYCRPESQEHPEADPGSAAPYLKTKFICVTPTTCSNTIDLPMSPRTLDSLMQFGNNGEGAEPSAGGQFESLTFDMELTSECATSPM

## NC(=O)CC[C@H](NC(=O)[C@@H]1CC[C@@H]2CCN(C(=O)CCCCCC#Cc3cccc4c3CN(C3CCC(=O)NC3=O)C4=O)C[C@H](NC(=O)c3cc4cc(C(=O)P(=O)(O)O)ccc4[nH]3)C(=O)N21)C(=O)NC(c1ccccc1)c1ccccc1 (stereo partly drawn)
[1]
  pKi: 8.29
[2]
  Activity: inactive
[3]
  Activity: inactive
[4]
  Activity: inactive
[5]
  Drug metabolism: < 10%

## CC(=O)N1CC[C@H]2CC[C@@H](C(=O)N[C@@H](CCC(N)=O)C(=O)NC(c3ccccc3)c3ccccc3)N2C(=O)[C@@H](NC(=O)c2cc3cc(C(=O)P(=O)(O)O)ccc3[nH]2)C1
[2]
  Activity: inactive
[3]
  Activity: inactive
[4]
  Activity: inactive

## NC(=O)CC[C@H](NC(=O)[C@@H]1CC[C@@H]2CCN(C(=O)CCCCCC#Cc3cccc4c3CN(C3CCC(=O)NC3=O)C4=O)C[C@H](NC(=O)c3cc4cc(C(F)(F)P(=O)(O)O)ccc4[nH]3)C(=O)N21)C(=O)NC(c1ccccc1)c1ccccc1 (stereo partly drawn)
[1]
  pKi: 7.93
[5]
  Drug metabolism: 10%

## CC(=O)N1CC[C@H]2CC[C@@H](C(=O)N[C@@H](CCC(N)=O)C(=O)NC(c3ccccc3)c3ccccc3)N2C(=O)[C@@H](NC(=O)c2cc3cc(C(F)(F)P(=O)(O)O)ccc3[nH]2)C1
[2]
  Activity: inactive
[3]
  Activity: inactive
[4]
  Activity: inactive
